# Source: PubChem BioAssay (several laboratories)
# Shown are actives, neighbours in structure and some others; about 2.6% of the full set was active somewhere.
# TNAP inh no acc: blocks human TNAP activity with no phosphate acceptor present; P05186; purified TNAP, CDP-star luminescence, 30 min; inhibition, % at 20 µM; hit rate 0.26% among 200,000; AID 1012;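 active = tissue-nonspecific alkaline phosphatase inhibition above about 50% at 20 µM in the single-dose screen, limit read from the data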;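 also: 0% = DMSO negative control and 100% = EDTA positive control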
# Target sequence (P05186 whole entry, looked up): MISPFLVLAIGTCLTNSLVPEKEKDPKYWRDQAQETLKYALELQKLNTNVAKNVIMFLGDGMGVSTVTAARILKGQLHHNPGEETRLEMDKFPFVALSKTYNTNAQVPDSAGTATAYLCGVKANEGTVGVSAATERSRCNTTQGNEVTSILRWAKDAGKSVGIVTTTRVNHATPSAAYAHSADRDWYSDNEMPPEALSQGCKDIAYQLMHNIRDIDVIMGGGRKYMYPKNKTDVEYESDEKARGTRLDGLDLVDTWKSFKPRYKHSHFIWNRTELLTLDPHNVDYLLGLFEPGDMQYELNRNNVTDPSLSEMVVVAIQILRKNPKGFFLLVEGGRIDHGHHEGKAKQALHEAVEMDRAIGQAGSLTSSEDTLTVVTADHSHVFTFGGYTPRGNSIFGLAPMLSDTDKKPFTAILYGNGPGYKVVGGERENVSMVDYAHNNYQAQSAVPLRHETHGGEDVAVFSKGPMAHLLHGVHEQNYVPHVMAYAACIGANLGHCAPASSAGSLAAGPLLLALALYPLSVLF
# TNAP inh hi DEA: inhibitors of human TNAP at high phosphate acceptor concentration. P05186. purified TNAP, CDP-star luminescence, 1 M DEA. inhibition, % at 20 µM. hit rate 0.03% among 200,000. AID 1135;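 active = over 50% inhibition of tissue-nonspecific alkaline phosphatase at 20 µM in the single-dose screen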;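 also: plate controls were DMSO wells for no effect and EDTA-quenched wells as full inhibition for full effect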
# Arbovirus inh: antivirals against arbovirus infection; arbovirus infection cell-based antiviral screen; inhibition, % at 10 µM; hit rate 0.37% among 200,000; AID 1251; in the data active = inhibition above about 30%
# TNAP act hi DEA: increases human TNAP activity under high phosphate acceptor concentration | AID 1136 | activation factor at 20 µM | 200,000 tested, under 10 active | purified TNAP, CDP-star luminescence, 1 M DEA, 30 min; active compounds read high; 0 = EDTA background, 1 = DMSO-only activity | P05186;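 active = activation factor at least 2 at 20 µM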
#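 Assay system: human TNAP; Input: enzyme diluted 1/800 final; Reagent: CDP-star luminogenic substrate at 100 µM final; Timing: 30 min, room temperature; Signal: luminescence; Evaluation: TNAP activation factor scaled between EDTA and DMSO control wells.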
# WT yeast gro inh: growth inhibition of WT yeast, mitochondrial fusion screen. inhibition, % at 10 µM. mitochondrial fusion phenotypic screen, WT strain. hit rate 2.1% among 190,000; in the data active = inhibition above about 58%; tested in S. cerevisiae
# An asterisk follows results filed as active; . = no result given.
SMILES,TNAP inh no acc,TNAP inh hi DEA,Arbovirus inh,TNAP act hi DEA,WT yeast gro inh
Cc1ccc(CN2CCNC(=O)C2CC(=O)NCCCn2ncc3ccccc32)o1 (stereo not given),-12,-4,5,1,9
Cc1cc(Cl)ccc1OCC(=O)NCCC(=O)O,-24,-10,5,1.1,-3
CCNc1nc(NC(C)C)nc(SCCOC(=O)c2ccccc2)n1,-5,-2,3,1,29
N=C1/C(=C\c2ccc(SCc3ccco3)o2)C(=O)N=C2SC=NN12,4,20,6,0.8,4
COc1cc(C2NCC(c3ccc(Cl)cc3Cl)c3c2[nH]c2ccccc32)cc(OC)c1OC (stereo not given),-4,-6,-34,1.1,82*
Cc1cccc(C(=O)NN(C)c2nc(-c3ccccc3)nnc2C(F)(F)F)c1,-4,-4,5,1,4
O=C1/C(=C/c2ccccn2)COc2ccccc21,0,7,-7,0.9,-10
COc1ccc(S(=O)(=O)Nc2c(C)ccc3nsnc23)cc1OC,-8,-2,1,1,-2
CCC(CO)[n+]1c(C)cc(/C=C2\Sc3ccccc3N2Cc2ccccc2)cc1C (stereo not given),-7,18,-38,0.8,59*
O=C(COc1ccccc1-c1ccccc1)NCc1cccc(Cl)c1,-5,-3,-17,1,78*
Cc1cccc(C)c1OCC(O)CNC(C)C (stereo not given),-7,-4,4,1,-4
CC(C)=C1C2CCC1C1C(=O)N(c3nccs3)C(=O)C21 (stereo not given),-20,-3,6,1,4
CCc1ccccc1NC(=S)NCCSc1ccc(Cl)cc1,-13,-9,-29,1.1,81*
O=[N+]([O-])c1cc(Cl)ccc1N1CCN(c2ccccc2O)CC1,0,0,17,1,75*
O=C(c1cccc(N2C(=O)C3CC=CCC3C2=O)c1)N1CCCc2ccccc21 (stereo not given),-14,-1,2,1,-1
CC#CC[N+](C)(C)CCCCCCCCCCCC,-6,-6,-15,1.1,83*
CC(=O)N1CCc2ccc(S(=O)(=O)N3CCN(C)CC3)cc21,-11,0,7,1,-1
COc1ccc2cc3c(N)nn(C(=O)C4CCC(C(C)(C)C)CC4)c3nc2c1 (stereo not given),-1,-6,-33,1.1,92*
CCCCCCn1c(=O)c(-c2ccccc2)c(O)c2ccccc21,-10,-6,54*,1.1,16
CN1[C@@H]2CC[C@H]1CC(OC(=O)C(CO)c1ccccc1)C2 (stereo not given in full),-10,-3,-8,1,-8
Cc1cccc(CN2CCN(C(c3ccccc3)c3ccc(Cl)cc3)CC2)c1 (stereo not given),-12,-2,-20,1,66*
Cc1cc(NC(=O)CCCn2cc([N+](=O)[O-])cn2)n(Cc2ccc(F)cc2)n1,-5,0,3,1,-9
COc1ccc(C2C3=C(CC(C)(C)CC3=O)Oc3ncn(Cc4ccco4)c(=N)c32)cc1 (stereo not given),-14,-6,-17,1.1,0
O=C(O)CCSc1nnc(SCC(=O)NCC(F)(F)F)s1,-13,2,-2,1,0
CCOc1ccc(C2c3cc(OC)c(OC)cc3CC(=O)N2c2ccc(OC)cc2)cc1 (stereo not given),-2,-2,-24,1,-1
SMILES,TNAP inh no acc,TNAP inh hi DEA,Arbovirus inh,TNAP act hi DEA,WT yeast gro inh
COc1ccc(-c2csc(Nc3ccccc3)[n+]2Cc2ccccc2)cc1,-12,-2,9,1,21
CCCCCCC1CCC(c2nc(-c3ccncc3)no2)CC1 (stereo not given),-10,-8,21,1.1,79*
Cn1cccc1Cc1nnc(SCC(=O)Nc2ccc3c(c2)OCO3)n1-c1ccc(F)cc1,4,-2,-23,1,3
Cc1ccc(-c2csc(N(CC3CCCO3)C(=O)c3ccco3)n2)cc1 (stereo not given),-5,-4,6,1,69*
Cc1ccc(N=C(NOCc2ccc(Cl)cc2Cl)c2nonc2N)c(C)c1,-17,-5,-42,1.1,68*
O=C1CC(c2ccco2)Cc2nc(N3CCc4ccccc4C3)ncc21 (stereo not given),-3,-8,-6,1.1,12
Cc1cccc(C)c1OCC(O)CNS(=O)(=O)c1ccccc1C(=O)N1CCCCC1 (stereo not given),-1,0,9,1,17
CCCCOc1ccc(C(C)NC(=O)C2CCCN(S(=O)(=O)CCC)C2)cc1 (stereo not given),-8,-3,-16,1,2
O=C(/C=C/c1ccco1)Nc1sc2c(c1C(=O)O)CCC2,-6,1,73*,1,0
CCOc1ccc(C(=O)Nc2cccc(C(=O)O)c2C)cc1Cl,-6,-2,-8,1,-1
Cc1nc(SCc2ccc(OCCC(C)C)cc2)n[nH]1,-104,-5,-9,1,73
Cc1c(C)n(Cc2ccccc2)c2ccc(C(=O)OCCCN(C)C)cc12,-10,-7,-31,1.1,87*
COc1ccc(-c2cnnc(N/N=C/c3ccc(O)c(O)c3)n2)cc1,56*,36,-26,0.6,8
O=C(CSc1ncnc2nc[nH]c12)c1ccc(Cl)cc1,.,.,0,.,9
O=C(NCCc1ccccc1)c1cc(=O)c2ccccc2o1,7,-3,3,1,7
CCc1cc(C(c2ccncc2)N2CCN(C)CC2)c(NC(=O)c2ccccc2)s1 (stereo not given),-3,-2,18,1,-10
CCCSc1ccc2nc(-c3ccccc3)cn2c1,-10,-1,-12,1,70*
CCOc1ccccc1N1CCN(C(=S)NC(=O)C23CC4CC(CC(C4)C2)C3)CC1,-57,-6,5,1.1,59*
CC1=C(C#N)C(=O)NC(=O)/C1=C\c1ccc(-c2cc(C)c(C)cc2[N+](=O)[O-])o1,-6,-1,34*,1,5
COc1ccc(C(c2nnnn2CC2CCCO2)N2CCN(c3ccccc3)CC2)cc1 (stereo not given),-6,-8,11,1.1,11
O=C1CCC(C(=O)OCc2cc(Cl)ccc2OC(F)F)N1 (stereo not given),-6,-3,0,1,37
N#Cc1ccccc1Sc1ccccc1C(=O)Nc1ccc2ccccc2c1,-9,-4,13,1,10
CC(C)N(CCO)C(=O)CCc1nnc(Cc2cccc(C(F)(F)F)c2)o1,-6,0,5,1,9
O=c1cc(CSc2nnnn2-c2ccccc2)nc(Nc2ccc(F)cc2)[nH]1,2,-6,31*,1.1,2
O=C(CCc1ccccc1)NC(=S)Nc1ccccc1Br,-15,-4,-8,1,75*
CCOc1ccc(C(=O)c2cc([N+](=O)[O-])ccc2Cl)cc1,-1,-6,-10,1.1,8
Cc1ccc(Oc2nc(CN3CCOCC3)nc3sc4c(c23)CCC(C)C4)cc1C (stereo not given),-25,-6,-39,1.1,65*
O=C(O)c1ccc(-c2nc(-c3ccccc3)cs2)cc1,-11,-1,5,1,-17
